Assay results taken from ChEMBL document CHEMBL1140307, “Design and synthesis of alpha-aryloxyphenylacetic acid derivatives: a novel class of PPARalpha/gamma dual agonists with potent antihyperglycemic and lipid modulating activity” (J Med Chem, 2005).
pEC50, pIC50: −log10 of the molar value. Where “and” joins values, the source holds several entries; their conditions need not be identical. Equal entries are not always repeated.

Columns and labels:
[1] = Area under concentration time curve of compound when administered perorally at a dose of 2 mg/kg to dogs; format: ADME, organism-based, Canis lupus familiaris; set-up: dose 2 mg/kg, route oral; details: dog, in vivo, po
Method in brief: (§1)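 Male Sprague-Dawley rats (n = 3) and male adult Beagle dogs (n = 4) were fasted overnight. They received either a 2 mg/kg oral gavage dose or a 0.5 mg/kg IV bolus. Blood was drawn into heparin tubes from a femoral arterial cannula (rat) or the jugular vein (dog) at set time points. Plasma was acidified with 0.5 M formate pH 3.0, stored at -70 °C and quantified by LC-MS/MS.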

[2] = Area under concentration time curve of compound when administered perorally at a dose of 2 mg/kg to rats; format: ADME, organism-based; set-up: dose 2 mg/kg, route oral; details: rat, in vivo, po; method in brief: as §1
[3] = biological target: T1, Peroxisome proliferator-activated receptor alpha (Homo sapiens, UniProt Q07869); assay: In vitro binding affinity for human PPAR alpha
T1 sequence (Q07869 whole entry): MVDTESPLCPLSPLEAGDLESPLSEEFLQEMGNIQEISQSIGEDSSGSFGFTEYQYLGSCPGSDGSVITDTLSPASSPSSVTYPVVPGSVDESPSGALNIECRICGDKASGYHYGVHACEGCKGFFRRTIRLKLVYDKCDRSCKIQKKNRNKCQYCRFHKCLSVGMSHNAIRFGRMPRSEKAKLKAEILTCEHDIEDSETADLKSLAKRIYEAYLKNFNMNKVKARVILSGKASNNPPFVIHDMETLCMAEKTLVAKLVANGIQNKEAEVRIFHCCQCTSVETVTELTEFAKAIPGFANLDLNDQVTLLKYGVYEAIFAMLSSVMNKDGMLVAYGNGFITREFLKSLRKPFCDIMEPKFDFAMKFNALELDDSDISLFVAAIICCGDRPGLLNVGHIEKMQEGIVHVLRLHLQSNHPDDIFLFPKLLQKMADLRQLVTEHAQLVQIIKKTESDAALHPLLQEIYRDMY

[4] = biological target: T2, Peroxisome proliferator-activated receptor gamma (Homo sapiens, UniProt P37231); assay: In vitro binding affinity for human PPAR gamma
T2 sequence (P37231 whole entry): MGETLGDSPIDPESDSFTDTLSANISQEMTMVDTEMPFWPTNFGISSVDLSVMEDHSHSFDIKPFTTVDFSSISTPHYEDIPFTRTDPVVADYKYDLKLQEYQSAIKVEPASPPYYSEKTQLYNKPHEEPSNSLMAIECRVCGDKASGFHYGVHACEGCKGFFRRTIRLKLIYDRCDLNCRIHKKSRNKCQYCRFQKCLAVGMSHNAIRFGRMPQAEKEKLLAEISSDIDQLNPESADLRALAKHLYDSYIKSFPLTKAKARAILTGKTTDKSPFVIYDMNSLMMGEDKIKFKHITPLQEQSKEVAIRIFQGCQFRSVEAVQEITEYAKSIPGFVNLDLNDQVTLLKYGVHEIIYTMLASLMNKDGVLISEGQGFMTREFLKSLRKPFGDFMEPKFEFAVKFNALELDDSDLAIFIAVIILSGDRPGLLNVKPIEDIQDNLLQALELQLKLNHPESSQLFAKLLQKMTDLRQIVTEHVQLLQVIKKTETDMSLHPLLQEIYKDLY

[5] = biological target: T1, Peroxisome proliferator-activated receptor alpha; assay: Agonist response against human PPAR alpha in transactivation assay
[6] = biological target: T2, Peroxisome proliferator-activated receptor gamma; assay: Agonist response against human PPAR gamma in transactivation assay; format: functional
Cricetinae gen. sp. [7] = assay: Percentage change in the serum cholesterol upon administration of compound (3 mpk) in hamster; format: functional
Method in brief: (§2)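 Male Golden Syrian hamsters were fed normal rodent chow and dosed orally once daily with compound. Serum total cholesterol and triglyceride were measured and expressed as percent change versus vehicle controls.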

Cricetinae gen. sp. [8] = assay: Percentage change in the serum cholesterol upon administration of compound (10 mpk) in hamster; format: functional; method in brief: as §2
Cricetinae gen. sp. [9] = assay: Percentage change in the serum triglyceride upon administration of compound (3 mpk) in hamster; format: functional; method in brief: as §2
Cricetinae gen. sp. [10] = assay: Effect (3 mpk) on serum cholesterol in hamster; format: functional
Method in brief: (§3)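 Male Golden Syrian hamsters on normal rodent chow, dosed orally with test compound (9 days per table legend). Serum total cholesterol and triglyceride were measured in mg/dL. Values are group means, expressed as % change versus the vehicle-treated control group.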

Cricetinae gen. sp. [11] = assay: Effect (10 mpk) on serum cholesterol in hamster; format: functional; method in brief: as §3
[12] = Half life when administered intravenously at a dose of 0.5 mg/kg to dogs; format: ADME, organism-based, Canis lupus familiaris; set-up: dose 0.5 mg/kg, route intravenous; details: dog, in vivo, iv; method in brief: as §1
[13] = Half life when administered intravenously at a dose of 0.5 mg/kg to rats; format: ADME, organism-based; set-up: dose 0.5 mg/kg, route intravenous; details: rat, in vivo, iv; method in brief: as §1
[14] = Oral bioavailability in dog; format: ADME, organism-based, Canis lupus familiaris; details: in vivo; method in brief: as §1
[15] = Oral bioavailability in rat; format: ADME, organism-based; details: in vivo; method in brief: as §1
Mesocricetus auratus = organism: Mesocricetus auratus; assay: Effect (3 mpk) on serum triglyceride in hamster

CCCc1cc(C(=O)CC)cc(CCC)c1O[C@H](C(=O)O)c1ccc(C(C)C)cc1
AUC [1]: 70.5 µM·h
AUC [2]: 154 µM·h
pIC50 [3]: 7.64
pIC50 [4]: 7.12
pEC50 [5]: 7.25
pEC50 [6]: 6.82
Change (Cricetinae gen. sp. [7]): -32%
Change (Cricetinae gen. sp. [8]): -33% and -29% and -17.5%
Change (Cricetinae gen. sp. [9]): -22%
Cholesterol level (Cricetinae gen. sp. [10]): 88 mg/dL
Cholesterol level (Cricetinae gen. sp. [11]): 86 mg/dL
Triglyceride level (Cricetinae gen. sp. [11]): 236 mg/dL
half-life [12]: 2.5 h
half-life [13]: 6.1 h
bioavailability [14]: 85%
bioavailability [15]: 65%
Triglyceride level (Mesocricetus auratus): 259 mg/dL
